Source: PubChem (Johns Hopkins Ion Channel Center)
Most compounds without a hit are left out; they make up all but 2.3% or so of the library.
TRPC6 inhibitor: mouse TRPC6 channel inhibition; 310,000 compounds, 1.1% hits; Q61143; HEK293-TRPC6, membrane potential dye, ACh-evoked depolarization; active compounds read low; B-score at 10 µM;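 active = B-score under library mean minus 3 SD, initial fluorescence not abnormally high, positive integrated signal ratio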;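 also: B-score derived from integrated fluorescence ratio over the kinetic read; more negative B-score means stronger inhibition of depolarization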
TRPC4 potent: allosteric potentiators of mouse TRPC4 channel; HEK293 TRPC4beta/mu-opioid, DAMGO EC20, Fluo-4 Ca2+ flux; active compounds read high; B-score at 10 µM; 310,000 compounds, 0.42% hits;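 active = B-score of calcium response area above 5 SD of library B-scores, with initial fluorescence ratio within 5 SD of library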;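 also: B-score of integrated fluorescence ratio over time as area under calcium response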
Target sequence (Q9QUQ5 whole entry, looked up): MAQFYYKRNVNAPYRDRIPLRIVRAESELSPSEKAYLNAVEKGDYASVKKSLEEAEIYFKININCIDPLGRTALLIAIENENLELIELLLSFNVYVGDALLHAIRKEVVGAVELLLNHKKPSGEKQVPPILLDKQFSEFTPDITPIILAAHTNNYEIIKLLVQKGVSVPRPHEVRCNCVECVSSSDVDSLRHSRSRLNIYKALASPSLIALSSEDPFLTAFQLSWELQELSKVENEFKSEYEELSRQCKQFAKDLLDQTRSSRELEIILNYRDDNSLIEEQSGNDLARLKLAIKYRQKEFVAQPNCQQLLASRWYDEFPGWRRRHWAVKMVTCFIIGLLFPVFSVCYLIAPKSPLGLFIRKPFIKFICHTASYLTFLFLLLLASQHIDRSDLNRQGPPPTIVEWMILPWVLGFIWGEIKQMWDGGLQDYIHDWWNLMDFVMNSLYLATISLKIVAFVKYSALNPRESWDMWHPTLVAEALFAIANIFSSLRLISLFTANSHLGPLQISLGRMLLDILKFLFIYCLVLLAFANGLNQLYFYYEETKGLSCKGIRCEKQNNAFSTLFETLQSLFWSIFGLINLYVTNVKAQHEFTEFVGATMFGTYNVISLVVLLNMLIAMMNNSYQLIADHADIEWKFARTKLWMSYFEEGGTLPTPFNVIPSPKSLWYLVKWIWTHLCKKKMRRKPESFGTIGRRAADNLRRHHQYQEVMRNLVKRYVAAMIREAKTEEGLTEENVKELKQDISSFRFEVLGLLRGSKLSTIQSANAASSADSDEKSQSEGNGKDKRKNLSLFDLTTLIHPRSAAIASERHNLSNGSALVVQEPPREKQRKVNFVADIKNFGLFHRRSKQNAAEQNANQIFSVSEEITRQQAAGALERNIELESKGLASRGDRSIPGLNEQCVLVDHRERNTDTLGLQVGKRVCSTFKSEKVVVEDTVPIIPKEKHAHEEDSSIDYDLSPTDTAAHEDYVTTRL
TRPC4 block: blocks the mouse TRPC4 cation channel. Q9QUQ5. HEK293 TRPC4beta/mu-opioid, DAMGO-evoked Fluo4 calcium flux; active compounds read low. B-score at 10 µM. 300,000 compounds, 0.39% hits. AID 2247;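 active = B-score over 3 SD under the library average, no early fluorescence shift, positive overall ratio signal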
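Signal: kinetic Fluo4 fluorescence imaging of calcium influx. Material: stable TRPC4beta/mu-opioid receptor HEK293 cells. Probe or stimulus: DAMGO in two steps, submaximal then maximal.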
TRPC6 act: mouse TRPC6 channel activation. AID 2550. HEK293-TRPC6 membrane potential dye fluorescence; active compounds read high. Q61143. 310,000 compounds, 0.13% hits. B-score at 10 µM;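 active = B-score of the integrated fluorescence ratio above library mean plus 3 SD, and starting fluorescence ratio within library mean plus 5 SD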;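 also: higher score means more depolarization so channel activation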
TRPC4 act: opens the mouse TRPC4 cation channel. 310,000 compounds, 0.49% hits. HEK293 TRPC4beta/mu-opioid, Fluo4 calcium fluorescence; active compounds read high. B-score at 10 µM. Q9QUQ5;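 active = B-score above 5 SD of library B-scores, and initial fluorescence ratio not above library mean plus 5 SD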;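 also: positive B-score marks a calcium rise read as TRPC4 activation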
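Assay system – TRPC4beta and mu-opioid receptor HEK293 stable cells · Measured by – Fluo4 fluorescence, kinetic · Schedule – dye loading 45 min room temperature, 110 s kinetic read · Read-out – B-scored integrated calcium fluorescence ratio · Controls – buffer and maximal DAMGO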
TRPC4 spec 2: second selectivity test of TRPC6 inhibitors: effect on mouse TRPC4; AID 2776; 920 compounds, 42% hits; inhibition, % at 10 µM; shares compounds with TRPC6 inhibitor; HEK293 TRPC4/MOR, membrane potential dye fluorescence; channel activated by saturating DAMGO dose;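 active = compounds whose fluorescence signal differed from control wells by over 3 SD, either direction, in both duplicate plates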
TRPC4 spec: mouse TRPC4 off-target activity of TRPC6 inhibitors. shares compounds with TRPC6 inhibitor. HEK293 TRPC4/mu-opioid, membrane potential fluorescence. activity change, negative = inhibition, % at 10 µM. 920 compounds, 61% hits;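 active = rise or fall in signal beyond 3 SD of buffer-only wells in both replicate plates, either sign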;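 also: integrated kinetic ratio of fluorescence range over baseline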
HEK293 MPD ctr 2-1: second counter-screen for TRPC6 inhibitors: parental HEK293 cells. parental HEK293 membrane potential dye fluorescence; maximal acetylcholine challenge after compound addition. signal change vs control, % at 10 µM. shares compounds with TRPC6 inhibitor. 920 compounds, 31% hits;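 active = membrane potential signal moving either way by over 3 SD of the maximum-effect control, in both duplicate plates, meaning non-specific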
HEK293 MPD ctr-1: counter-screen for TRPC6 inhibitors: effect in parental HEK293 cells | shares compounds with TRPC6 inhibitor | parental HEK293 membrane potential dye fluorescence | membrane potential signal change, % at 10 µM | 920 compounds, 60% hits;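 active = membrane potential signal shifting up or down by more than 3 SD of buffer-only wells, on both duplicate plates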
HEK293 MPD ctr-2: parental HEK293 nonspecific activity of TRPC6 modulators | shares compounds with TRPC6 inhibitor | membrane potential dye fluorescence | membrane potential signal change, % at 10 µM | 2,400 compounds, 51% hits | AID 488924;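 active = membrane potential signal moves up or down beyond 5 SD from buffer-only wells, on both duplicate plates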
HEK293 MPD ctr 2-2: second check of TRPC6 modulator effects in parental HEK293 cells. shares compounds with TRPC6 inhibitor. membrane potential dye fluorescence; after compound, maximal acetylcholine stimulation. inhibition, % at 10 µM. 2,400 compounds, 14% hits;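 active = membrane potential signal drops by more than 5 SD from the mean control signal, in both duplicate plates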;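 also: plate controls were acetylcholine ECmax control wells for no effect and buffer only wells for full effect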
TRPC4/MOR mod: tests whether TRPC6 modulators also affect mouse TRPC4; HEK293 TRPC4/mu-opioid, membrane potential fluorescence; 2,400 compounds, 69% hits; AID 488927; shares compounds with TRPC6 inhibitor; percent change from control (negative = decrease, positive = increase), % at 10 µM;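 active = membrane potential signal moved up or down beyond 5 SD of buffer control wells, in both duplicate plates, actives on both sides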;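 also: plate controls were assay buffer wells for no effect and DAMGO maximal-effect wells for full effect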
TRPC4 ctr inh 2: second selectivity test of TRPC6 modulators against mouse TRPC4; shares compounds with TRPC6 inhibitor; HEK293 TRPC4/mu-opioid, membrane potential dye fluorescence; stimulated with maximal-effect DAMGO; inhibition, % at 10 µM; 2,400 compounds, 55% hits; AID 488928;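 active = drop in membrane potential signal beyond 5 SD of the control wells in both duplicate plates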;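 also: TRPC4 counter screen for TRPC6 hits run under conditions tuned for TRPC6 not TRPC4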
TRPC6 block conf: confirmation of mouse TRPC6 inhibitors; shares compounds with TRPC6 inhibitor; HEK293-TRPC6, membrane potential dye, ACh-evoked depolarization; inhibition, % at 10 µM; 3,300 compounds, 43% hits; AID 488960;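 active = fluorescence ratio falls more than 5 SD below the full-stimulation control mean, in both duplicate runs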;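 also: integrated fluorescence ratio of peak minus minimum over baseline after agonist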
TRPC6 act confirm: mouse TRPC6 activator confirmation; shares compounds with TRPC6 inhibitor; HEK293-TRPC6 membrane potential dye fluorescence, FDSS; activation, % at 10 µM; 2,800 compounds, 11% hits;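 active = ratio signal rise beyond 5 SD above unstimulated control wells' mean, seen in both duplicate runs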;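 also: plate controls were buffer EC0 wells for no effect and acetylcholine ECmax response for full effect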
Numbers without * were called inactive; i = inactive; / = no result shown.

SMILES | TRPC6 inhibitor | TRPC4 potent | TRPC4 block | TRPC6 act | TRPC4 act | HEK293 MPD ctr-2 | HEK293 MPD ctr 2-2 | TRPC4/MOR mod | TRPC4 ctr inh 2 | TRPC6 block conf | TRPC6 act confirm | others
CC(CN1c2ccccc2Sc2ccccc21)N(C)C (stereo unspecified) | -6.1* | i | i | i | i | i | 94%* | 8.0%* | 32%* | 72%* | i
O=C(N/N=C/c1cccnc1)c1ccccc1OCc1ccc(Br)cc1 | i | i | i | i | i | / | / | / | / | / | /
Cn1c(=O)[nH]c(=O)c2c1nc(N1CCN(Cc3ccccc3)CC1)n2CCSc1ncccn1 | -7.9* | i | i | i | i | -329%* | 96%* | -59%* | 62%* | 58%* | i
CN(C)CCn1c(=N)n(CC(O)c2ccc(Cl)c(Cl)c2)c2ccccc21 (stereo unspecified) | -5.3* | i | i | i | i | i | i | 58%* | 78%* | i | i
CCNCCC(=O)N1c2ccccc2Sc2ccc(C(F)(F)F)cc21 | -6.1* | i | i | i | i | i | 94%* | 9.0%* | 42%* | 84%* | /
O=C(O)C1=C[C@H](c2ccc3c(c2)OCO3)C[C@H](OCc2ccc(CO)cc2)O1 | i | i | i | i | i | / | / | / | / | / | /
COc1ccc(C2NC(=O)NC(O)(C(F)(F)F)C2C(=O)c2ccccc2)cc1OC (stereo unspecified) | i | i | i | i | i | / | / | / | / | / | /
CCCSc1ccc([C@@H]2[C@H]3C(=O)N(CC)C(=O)[C@H]3[C@]3(C(=O)OC)CCCCN23)cc1 | i | i | i | i | i | / | / | / | / | / | /
CS(=O)(=O)N(CC(=O)N/N=C/c1cccs1)c1cccc(Cl)c1Cl | i | i | i | i | i | / | / | / | / | / | /
COc1ccc(C(C(=O)NCC2CCCO2)N(Cc2cccs2)C(=O)c2snc(C(N)=O)c2N)cc1 (stereo unspecified) | i | i | i | i | i | / | / | / | / | / | /
COC(=O)c1ccc(N2CCN(C)CC2)c(NC(=O)c2ccc(Br)o2)c1 | -6.7* | i | i | i | 142* | -268%* | 82%* | -38%* | 94%* | 74%* | i
CC(C)(C)[C@H]1C=C(C(=O)Nc2ccccc2)O[C@@H](OCc2ccc(CO)cc2)C1 | i | i | i | i | i | / | / | / | / | / | /
c1ccc(-c2csc(Nc3cccnc3)n2)nc1 | -6* | i | / | i | i | -84%* | i | -18%* | i | i | i
O=[N+]([O-])c1cccc(-c2c[n+]3c(n2-c2ccccc2)SCC3)c1 | -5.2* | i | i | i | i | i | i | i | 34%* | 47%* | i
C=CCn1c(=N)c(C(=O)NCCCOC)cc2c(=O)n3cc(C)ccc3nc21 | -7.5* | i | i | i | i | / | / | / | / | i | i | TRPC4 spec 2=i;TRPC4 spec=2.7%*;HEK293 MPD ctr 2-1=-54%*;HEK293 MPD ctr-1=4.9%*
CCOC(=O)c1c(N)sc2c1CCN(CCc1ccccc1)C2 | -5.9* | i | i | i | i | i | i | 22%* | 34%* | i | i
CC(C(=O)NC(C)(C)C)N(Cc1cccs1)C(=O)CCN1CCc2ccccc21 (stereo unspecified) | i | i | i | i | i | / | / | / | / | / | /
CCn1cc(Br)c(C(=O)NCc2ccco2)n1 | -5.8* | i | i | i | i | i | i | i | i | i | i
COc1ccc(C(=O)/C(C#N)=N/Nc2ccc([N+](=O)[O-])cc2)cc1 | -5.7* | i | i | i | i | i | i | i | i | i | i
Cc1cc(N2CCN(C)CC2)nc2ccc(NC(=O)c3ccccc3F)cc12 | i | i | i | i | i | / | / | / | / | / | /
CCOC(=O)N1CCC(N2CCN(CCC(C)C)C(CCO)C2)CC1 (stereo unspecified) | -7.6* | i | i | i | i | / | / | / | / | 64%* | / | TRPC4 spec 2=i;TRPC4 spec=9.0%*;HEK293 MPD ctr 2-1=-4.0%*;HEK293 MPD ctr-1=1.5%*
CS(=O)(=O)N1CCC(C(=O)Nc2ccc(F)cc2F)CC1 | -6.3* | i | i | i | i | i | i | 12%* | i | i | /
O=[N+]([O-])c1cccc(-c2cc3cccc[n+]3cc2-c2cccc([N+](=O)[O-])c2)c1 | -10* | i | i | i | i | -395%* | i | -74%* | 70%* | 56%* | i
CN(C(=O)COC(=O)CSc1cc(Cl)ccc1Cl)c1c(N)n(Cc2ccccc2)c(=O)[nH]c1=O | i | i | i | i | i | / | / | / | / | / | /
CC(C)(C)c1ccc(-c2nc(NCc3cccnc3)c3ccccc3n2)cc1 | -6.8* | i | i | i | i | i | i | i | i | i | i
CCCC(C)c1nc(C(N)=O)c2[nH]c(=O)n(-c3ccc(OC)c(OC)c3)c2n1 (stereo unspecified) | i | i | i | i | i | / | / | / | / | / | /
CCCCC(=O)c1c(O)c2ccccc2oc1=O | i | i | i | i | i | / | / | / | / | / | /
CCOC(=O)c1c(C)n(-c2ccc(C)cc2)c2ccc(O)c(CN(C)C)c12 | -5.7* | i | i | i | i | -96%* | i | -18%* | 62%* | 51%* | i
C/C(=N\Nc1ccc(Cl)cc1)c1c(O)cc(C)oc1=O | i | i | i | i | i | / | / | / | / | / | /
Cc1ccc(-c2csc(N=C(N)N)n2)c(C)c1 | -5.5* | i | i | i | i | 94%* | i | 12%* | 52%* | i | /
